Data: ChEMBL document CHEMBL4145530, “Design, synthesis and pharmacological evaluation of N-benzyl-piperidinyl-aryl-acylhydrazone derivatives as donepezil hybrids: Discovery of novel multi-target anti-alzheimer prototype drug candidates” (Eur J Med Chem, 2018)

Legend:
Acetylcholinesterase [1] = molecular target: T1, Acetylcholinesterase (Electrophorus electricus, UniProt O42275); experiment: (§1) Inhibition of electric eel AChE using acetylthiocholine iodide as substrate preincubated for 10 mins followed by substrate addition by Ellman's method
T1 sequence (O42275 whole entry): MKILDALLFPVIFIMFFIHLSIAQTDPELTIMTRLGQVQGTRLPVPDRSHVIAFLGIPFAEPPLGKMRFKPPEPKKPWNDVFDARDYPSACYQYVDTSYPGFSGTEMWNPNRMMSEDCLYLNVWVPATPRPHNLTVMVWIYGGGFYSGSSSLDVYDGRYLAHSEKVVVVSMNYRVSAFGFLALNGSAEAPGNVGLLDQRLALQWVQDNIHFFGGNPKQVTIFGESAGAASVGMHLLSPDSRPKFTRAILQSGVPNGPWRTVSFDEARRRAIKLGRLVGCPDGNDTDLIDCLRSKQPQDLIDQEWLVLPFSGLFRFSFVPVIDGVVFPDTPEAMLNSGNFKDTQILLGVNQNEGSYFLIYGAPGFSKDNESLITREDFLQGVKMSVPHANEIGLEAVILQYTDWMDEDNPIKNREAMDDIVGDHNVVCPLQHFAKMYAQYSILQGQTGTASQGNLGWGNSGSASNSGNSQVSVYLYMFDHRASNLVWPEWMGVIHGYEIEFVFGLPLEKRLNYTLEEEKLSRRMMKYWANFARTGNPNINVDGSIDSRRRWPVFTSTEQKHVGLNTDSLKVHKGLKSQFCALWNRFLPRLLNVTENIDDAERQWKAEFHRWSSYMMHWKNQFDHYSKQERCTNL

Mus musculus [2] = experiment: Antinociceptive activity in carrageenan-induced Swiss mouse model of mechanical hyperalgesia assessed as mechanical hyperalgesic index pretreated orally for 1 hr followed by carrageenan challenge by Von Frey filament assay; assay type: functional
Procedure, shortened: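 Swiss mice were placed in wire-screen acrylic boxes 60 min before testing. Vehicle, compound or indomethacin was given orally 1 h before intraplantar carrageenan. Mechanical threshold was found by the von Frey up-and-down method, with at least 6 trials at 10 s intervals, raising filament mass until paw withdrawal. Results are given as threshold in grams; n=8.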

[3] = molecular target: Acetylcholinesterase (Electrophorus electricus) (UniProt O42275); experiment: Inhibition of electric eel AChE at 100 uM using acetylthiocholine iodide as substrate preincubated for 10 mins followed by substrate addition by Ellman's method relative to control
Sequence of Acetylcholinesterase (Electrophorus electricus) (O42275 24-633 limits assumed): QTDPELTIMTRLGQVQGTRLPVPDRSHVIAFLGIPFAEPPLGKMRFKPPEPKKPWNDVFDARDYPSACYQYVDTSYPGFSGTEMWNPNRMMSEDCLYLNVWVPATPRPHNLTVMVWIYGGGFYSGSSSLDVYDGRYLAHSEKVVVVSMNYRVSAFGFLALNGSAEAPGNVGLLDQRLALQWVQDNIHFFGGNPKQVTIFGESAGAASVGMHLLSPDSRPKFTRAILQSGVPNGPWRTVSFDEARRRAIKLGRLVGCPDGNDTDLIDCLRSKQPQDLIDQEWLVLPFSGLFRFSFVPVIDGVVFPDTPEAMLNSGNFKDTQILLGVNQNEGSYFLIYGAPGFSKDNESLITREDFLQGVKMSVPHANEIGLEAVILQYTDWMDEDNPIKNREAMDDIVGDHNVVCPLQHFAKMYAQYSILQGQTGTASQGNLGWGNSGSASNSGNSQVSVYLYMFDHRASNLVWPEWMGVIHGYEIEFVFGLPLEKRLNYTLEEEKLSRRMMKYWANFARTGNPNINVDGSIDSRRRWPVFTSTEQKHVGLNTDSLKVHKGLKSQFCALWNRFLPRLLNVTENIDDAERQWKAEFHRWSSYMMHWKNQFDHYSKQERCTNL

[4] = molecular target: Acetylcholinesterase (Electrophorus electricus) (UniProt O42275); experiment: as §1
[5] = molecular target: Cholinesterase (Equus caballus) (UniProt P81908); experiment: (§2) Inhibition of […] preincubated for 10 mins followed by substrate addition by Ellman's method
Sequence of Cholinesterase (Equus caballus) (P81908 whole entry): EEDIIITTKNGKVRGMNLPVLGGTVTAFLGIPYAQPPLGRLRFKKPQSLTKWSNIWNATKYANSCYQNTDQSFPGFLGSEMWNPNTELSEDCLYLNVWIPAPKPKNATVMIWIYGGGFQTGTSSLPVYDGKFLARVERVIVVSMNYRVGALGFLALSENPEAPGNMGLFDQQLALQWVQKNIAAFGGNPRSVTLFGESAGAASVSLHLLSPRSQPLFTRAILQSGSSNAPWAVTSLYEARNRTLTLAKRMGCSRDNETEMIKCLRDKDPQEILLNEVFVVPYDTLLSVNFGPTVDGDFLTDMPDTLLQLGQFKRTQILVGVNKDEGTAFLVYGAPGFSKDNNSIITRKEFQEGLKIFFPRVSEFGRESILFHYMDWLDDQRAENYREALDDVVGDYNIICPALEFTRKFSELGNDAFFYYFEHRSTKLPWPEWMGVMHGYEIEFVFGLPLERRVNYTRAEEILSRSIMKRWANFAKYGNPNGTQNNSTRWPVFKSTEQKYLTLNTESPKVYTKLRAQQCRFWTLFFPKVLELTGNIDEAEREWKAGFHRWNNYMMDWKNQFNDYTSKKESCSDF

Cholinesterase = Cholinesterase (Equus caballus, UniProt P81908); experiment: as §2
Sequence of Cholinesterase (P81908 whole entry): as above

[6] = Selectivity ratio of IC50 for equine serum BuChE to IC50 for electric eel AChE
Procedure, shortened: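 Ellman kinetic assay with Electrophorus electricus AChE (acetylthiocholine) and equine serum BuChE (butyrylthiocholine iodide), […]. Enzyme was preincubated 10 min with DTNB and compound in 0.1 M sodium phosphate, pH 7.4 (final DMSO <0.2%), before substrate was added. A412 was read every 12 s for 5 min at rt to give maximum velocity. IC50 is the geometric mean of 2–3 curves, each 6 concentrations in triplicate. Selectivity is IC50 BuChE/IC50 AChE.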

Acetylcholinesterase [7] = molecular target: T1, Acetylcholinesterase; experiment: Non-competitive inhibition of electric eel AChE using acetylthiocholine iodide as substrate preincubated for 10 mins followed by substrate addition by Ellman's method
Procedure, shortened: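 Substrate-competition kinetics with E. electricus AChE by Ellman's method: 10 min enzyme–DTNB–compound preincubation in 0.1 M phosphate, pH 7.4, then acetylthiocholine; A412 was read every 12 s for 5 min at rt. Three independent data sets, each in triplicate, were averaged and fitted to a simple noncompetitive model. That model was compared with mixed linear inhibition by AICc probability ratio.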

Mus musculus [8] = experiment: Antinociceptive activity in formalin-induced Swiss mouse model of hyperalgesia assessed as time spent licking the injected paw in early phase at 100 mM/kg, po pretreated for 1 hr followed by formalin injection and measured up to 5 mins (reference value: 74 +/- 7.7 secs); assay type: functional
Mus musculus [9] = experiment: Antinociceptive activity in formalin-induced Swiss mouse model of hyperalgesia assessed as time spent licking the injected paw in last phase at […], po pretreated for 1 hr followed by formalin injection and measured at 20 to 30 mins (reference value: 135.8 +/- 10.7 secs); assay type: functional
Mus musculus [10] = experiment: Anti-inflammatory activity in Swiss mouse assessed as reduction in carrageenan-induced paw edema by measuring paw volume […] po pretreated for 1 hr followed by carrageenan injection and measured after 1 to 5 hrs by plethysmometric method (reference value: 67.73 +/- 4.2 uL); assay type: functional
Procedure, shortened: (§3)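 Male Swiss mice (22–28 g) were fasted overnight and dosed orally with vehicle (2% DMSO in sterile saline), compound or indomethacin 1 h before intraplantar carrageenan. Groups (n=10) were matched on basal paw volume. Right hind paw volume was read by plethysmometer at 1, 3 and 5 h and expressed as change from basal.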

Mus musculus [11] = experiment: Anti-inflammatory activity in po dosed Swiss mouse assessed as reduction in carrageenan-induced paw edema pretreated for 1 hr followed by carrageenan injection and measured after 1 to 5 hrs by plethysmometric method; assay type: functional; conditions: read-out: ID50 (the source's name); procedure, shortened: as §3
Mus musculus [12] = experiment: Antinociceptive activity in formalin-induced Swiss mouse model of hyperalgesia assessed as time spent licking the injected paw in early phase at 39 mM/kg, po pretreated for 1 hr followed by formalin injection and measured up to 5 mins (reference value: 74 +/- 7.7 secs); assay type: functional
Mus musculus [13] = experiment: Antinociceptive activity in formalin-induced Swiss mouse model of hyperalgesia assessed as time spent licking the injected paw in last phase at 39 mM/kg, po pretreated for 1 hr followed by formalin injection and measured at 20 to 30 mins (reference value: 135.8 +/- 10.7 secs); assay type: functional
[14] = molecular target: T2, Prostaglandin G/H synthase 1 (Ovis aries) (UniProt P05979); experiment: Inhibition of ovine COX1 at 10 uM using arachidonic acid as substrate preincubated for 120 mins followed by substrate addition measured for 5 secs by chemiluminescence assay relative to control
T2 sequence (whole entry): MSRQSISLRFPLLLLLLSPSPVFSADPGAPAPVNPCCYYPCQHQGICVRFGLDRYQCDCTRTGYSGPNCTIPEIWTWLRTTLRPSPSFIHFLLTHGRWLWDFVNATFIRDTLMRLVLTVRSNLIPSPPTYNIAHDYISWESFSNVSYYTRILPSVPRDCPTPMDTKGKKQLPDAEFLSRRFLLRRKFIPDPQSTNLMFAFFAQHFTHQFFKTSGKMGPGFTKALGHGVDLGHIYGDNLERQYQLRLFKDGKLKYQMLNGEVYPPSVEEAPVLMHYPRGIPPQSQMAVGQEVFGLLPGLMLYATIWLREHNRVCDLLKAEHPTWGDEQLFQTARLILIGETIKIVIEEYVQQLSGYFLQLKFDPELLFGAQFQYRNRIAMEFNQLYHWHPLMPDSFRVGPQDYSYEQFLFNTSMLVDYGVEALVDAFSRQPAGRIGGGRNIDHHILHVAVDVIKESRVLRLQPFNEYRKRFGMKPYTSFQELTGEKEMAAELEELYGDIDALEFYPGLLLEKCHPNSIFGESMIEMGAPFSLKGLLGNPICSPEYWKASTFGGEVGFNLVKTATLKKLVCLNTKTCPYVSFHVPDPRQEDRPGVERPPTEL
Procedure, shortened: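 COX-1 or COX-2 with heme was preincubated 120 min with compound (10 µM) in assay buffer. Arachidonic acid and a chemiluminescent substrate were then added at room temperature and peroxidative activity was read for 5 s; ibuprofen was the reference. Selectivity index was taken as the ratio of maximum COX-2 inhibition to COX-1 inhibition. Two independent experiments.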

[15] = Cytotoxicity against human HepG2 cells assessed as cell viability at 20 to 40 uM after 6 hrs by trypan blue exclusion assay relative to control; assay type: cell-based; conditions: read-out: Activity
Mus musculus [16] = experiment: Inhibition of serum COX1 level in Swiss mouse model of carragenan-induced paw edema at 100 mM/kg, po pretreated for 1 hr followed by carrageenan treatment measured after 3 hrs by ELISA; assay type: functional
Procedure, shortened: (§4)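 Swiss mice (n=8) received compound (100 mM/kg) or vehicle orally 1 h before intraplantar carrageenan; indomethacin was the positive control. Three hours later, blood was drawn from the heart under chloral hydrate anaesthesia and serum was collected. COX-1 and COX-2 protein was measured by sandwich ELISA read at 450 nm and expressed as percent COX level.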

Mus musculus [17] = experiment: Inhibition of serum COX2 level in Swiss mouse model of carragenan-induced paw edema at 100 mM/kg, po pretreated for 1 hr followed by carrageenan treatment measured after 3 hrs by ELISA; assay type: functional; procedure, shortened: as §4

CC(=O)Oc1ccc(/C=N/NC(=O)c2ccc(CN3CCCC(OC(C)=O)C3)cc2)cc1 (stereo not drawn)
IC50 (Acetylcholinesterase [1]): ≥ 100 µM | Activity_index (Mus musculus [2]): 353.1

COc1ccc(/C=N/NC(=O)c2ccc(CN3CCCC(O)C3)cc2)cc1 (stereo not drawn)
inhibition [3]: > 60% | inhibition [4]: Dose-dependent effect | IC50 (Acetylcholinesterase [1]): 13.2 µM | inhibition [5]: Dose-dependent effect | IC50 (Cholinesterase): 91.9 µM | Ratio IC50 [6]: 7 | Ki (Acetylcholinesterase [7]): 11.5 µM | Activity_index (Mus musculus [2]): 161.1 | Time (Mus musculus [8]): 13.29 s | Time (Mus musculus [9]): 15.86 s | Activity (Mus musculus [10]): 25.71 µL | ED50 (Mus musculus [11]): 68.3 µmol/kg

CC(=O)OC1CCCN(Cc2ccc(C(=O)N/N=C/c3ccc(Br)cc3)cc2)C1 (stereo not drawn)
IC50 (Acetylcholinesterase [1]): ≥ 100 µM | Activity_index (Mus musculus [2]): 206.9

O=C(N/N=C/c1ccc(N2CCOCC2)cc1)c1ccc(CN2CCCC(O)C2)cc1 (stereo not drawn)
IC50 (Acetylcholinesterase [1]): ≥ 100 µM | Activity_index (Mus musculus [2]): 83.96 | Time (Mus musculus [8]): 62.75 s | Time (Mus musculus [9]): 69.67 s | Activity (Mus musculus [10]): 21.43 µL | ED50 (Mus musculus [11]): 2.67 µmol/kg

CC(=O)OC1CCCN(Cc2ccc(C(=O)N/N=C/c3ccc(N)cc3)cc2)C1 (stereo not drawn)
IC50 (Acetylcholinesterase [1]): ≥ 100 µM | Activity_index (Mus musculus [2]): 146.1 | Time (Mus musculus [8]): 47.75 s | Time (Mus musculus [9]): 69.75 s | Activity (Mus musculus [10]): 11.43 µL | ED50 (Mus musculus [11]): 4.2 µmol/kg

CN1CC[C@]23c4c5ccc(O)c4O[C@H]2[C@@H](O)C=C[C@H]3[C@H]1C5 [MORPHINE]
Time (Mus musculus [12]): 7.5 s | Time (Mus musculus [13]): 3.375 s

O=C(N/N=C/c1ccc([N+](=O)[O-])cc1)c1ccc(CN2CCCC(O)C2)cc1 (stereo not drawn)
inhibition [3]: > 60% | inhibition [4]: Dose-dependent effect | IC50 (Acetylcholinesterase [1]): 2.71 µM | inhibition [5]: Dose-dependent effect | IC50 (Cholinesterase): 33.9 µM | Ratio IC50 [6]: 12.5 | Ki (Acetylcholinesterase [7]): 2.45 µM | Activity_index (Mus musculus [2]): 320.1

O=C(N/N=C/c1ccc(-n2ccnc2)cc1)c1ccc(CN2CCCC(O)C2)cc1 (stereo not drawn)
inhibition [3]: > 60% | inhibition [4]: Dose-dependent effect | IC50 (Acetylcholinesterase [1]): 21.7 µM | inhibition [5]: Dose-dependent effect | IC50 (Cholinesterase): 39.6 µM | Ratio IC50 [6]: 1.8 | Ki (Acetylcholinesterase [7]): 21.1 µM

O=C(N/N=C/c1ccc(N2CCCCC2)cc1)c1ccc(CN2CCCC(O)C2)cc1 (stereo not drawn)
inhibition [3]: > 60% | inhibition [4]: Dose-dependent effect | IC50 (Acetylcholinesterase [1]): 10.9 µM | inhibition [5]: Dose-dependent effect | IC50 (Cholinesterase): 58.1 µM | Ratio IC50 [6]: 5.3 | Ki (Acetylcholinesterase [7]): 9.7 µM | Activity_index (Mus musculus [2]): 64.56 | Time (Mus musculus [8]): 19.63 s | Time (Mus musculus [9]): 110 s

O=C(N/N=C/c1ccc(Br)cc1)c1ccc(CN2CCCC(O)C2)cc1 (stereo not drawn)
inhibition [3]: > 60% | inhibition [4]: Dose-dependent effect | IC50 (Acetylcholinesterase [1]): 11.9 µM | Activity_index (Mus musculus [2]): 235.8

CC(C)Cc1ccc(C(C)C(=O)O)cc1 (stereo not drawn)
inhibition [14]: 88%

O=C(N/N=C/c1ccc(N2CCCC2)cc1)c1ccc(CN2CCCC(O)C2)cc1 (stereo not drawn)
inhibition [3]: > 60% | inhibition [4]: Dose-dependent effect | IC50 (Acetylcholinesterase [1]): 14.7 µM | Activity_index (Mus musculus [2]): 206.4

Nc1ccc(/C=N/NC(=O)c2ccc(CN3CCCC(O)C3)cc2)cc1 (stereo not drawn)
inhibition [3]: > 60% | inhibition [4]: Dose-dependent effect | IC50 (Acetylcholinesterase [1]): 21.5 µM | Activity_index (Mus musculus [2]): 244.4

COc1cc2c(cc1OC)C(=O)C(CC1CCN(Cc3ccccc3)CC1)C2 (stereo not drawn) [DONEPEZIL]
viability at 6 h, 40 µM [15]: > 90%

COc1cccc2c1C(=O)c1c(O)c3c(c(O)c1C2=O)C[C@@](O)(C(=O)CO)C[C@@H]3O[C@H]1C[C@H](N)[C@H](O)[C@H](C)O1 [DOXORUBICIN]
viability at 6 h, 40 µM [15]: > 90%

O=C(N/N=C/c1ccccc1)c1ccc(CN2CCCC(O)C2)cc1 (stereo not drawn)
inhibition [3]: > 60% | inhibition [4]: Dose-dependent effect | IC50 (Acetylcholinesterase [1]): 30 µM

COc1ccc2c(c1)c(CC(=O)O)c(C)n2C(=O)c1ccc(Cl)cc1 [INDOMETHACIN]
Activity_index (Mus musculus [2]): 158.1 | Time (Mus musculus [8]): 65.43 s | Time (Mus musculus [9]): 22.75 s | Activity (Mus musculus [10]): 14.29 µL | ED50 (Mus musculus [11]): 2.12 µmol/kg | inhibition (INH) (Mus musculus [16]): 52% | inhibition (INH) (Mus musculus [17]): 40%

CSc1ccc(/C=N/NC(=O)c2ccc(CN3CCCC(O)C3)cc2)cc1 (stereo not drawn)
inhibition [3]: > 60% | inhibition [4]: Dose-dependent effect | IC50 (Acetylcholinesterase [1]): 10.4 µM | inhibition [5]: Dose-dependent effect | IC50 (Cholinesterase): 59.3 µM | Ratio IC50 [6]: 5.7 | Ki (Acetylcholinesterase [7]): 8.42 µM | Activity_index (Mus musculus [2]): 260.3
